Legend:
Type in all cases: functional
Rattus norvegicus [1] = assay: Antiallergic activity by rat passive cutaneous anaphylaxis (PCA) assay when administered per orally;value ranges between( 0.5-2.9).; conditions: po
Outline: (§1)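 Rats were passively sensitized intradermally with diluted reaginic anti-ovalbumin serum 24 h before challenge. Compound was suspended in 1% acacia and dosed by oral feeding needle at 1 mL/kg. After 20-30 min, rats were challenged with 0.02 mg ovalbumin in 0.5 mL 2% Evans Blue. Blued areas were measured 30 min after challenge. Six rats per dose; ED50 is 50% area reduction from control, with 95% confidence limits.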

Rattus norvegicus [2] = assay: Antiallergic activity by rat passive cutaneous anaphylaxis (PCA) assay when administered per orally; conditions: po; outline: as §1
Rattus norvegicus [3] = assay: antiallergic activity by rat passive cutaneous anaphylaxis (PCA) assay when administered iv
Outline: (§2)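 Male rats sensitized by id injection of diluted rat anti-ovalbumin reaginic serum (0.1 mL each side of shaved back). 24 h later, compound in saline was mixed with 5 mg ovalbumin in 0.5 mL 2% Evans Blue and given iv at 1 mL/kg. Blued-spot diameters were read 30 min later. Six rats per group; ED50 is 50% area reduction versus control, with 95% confidence limits.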

Rattus norvegicus [4] = assay: Antiallergic activity by rat passive cutaneous anaphylaxis (PCA) assay when administered iv;value ranges between (0.2-1.1).; outline: as §2
Rattus norvegicus [5] = assay: Antiallergic activity by rat passive cutaneous anaphylaxis (PCA) assay when administered per orally;value ranges between (0.5-3.27); conditions: po; outline: as §1
Rattus norvegicus [6] = assay: Antiallergic activity by rat passive cutaneous anaphylaxis (PCA) assay when administered per orally;value ranges between (0.11-0.75.); conditions: po; outline: as §1
Rattus norvegicus [7] = assay: Antiallergic activity by rat passive cutaneous anaphylaxis (PCA) assay when administered per orally;value ranges between (1.02-2.15).; conditions: po; outline: as §1
Rattus norvegicus [8] = assay: Antiallergic activity by rat passive cutaneous anaphylaxis (PCA) assay when administered per orally.;value ranges between (1.3-3.2); conditions: po; outline: as §1
Rattus norvegicus [9] = assay: Antiallergic activity by rat passive cutaneous anaphylaxis (PCA) assay when administered per orally;value ranges between (0.91-5.2); conditions: po; outline: as §1
Rattus norvegicus [10] = assay: Antiallergic activity by rat passive cutaneous anaphylaxis (PCA) assay when administered iv;value ranges between (0.56-2.74); outline: as §2

## CCOC(=O)C(=O)Nc1nc(-c2ccncc2)cs1
Rattus norvegicus [1]
  ED50: 1.2 mg/kg

## CCOC(=O)C(=O)Nc1nc(-c2ccc(F)cc2)cs1
Rattus norvegicus [2]
  ED50: > 10 mg/kg

## CCOC(=O)C(=O)Nc1nc(-c2ccc(N(C)C)cc2)cs1
Rattus norvegicus [3]
  ED50: ~0.3 mg/kg
Rattus norvegicus [2]
  ED50: ~1 mg/kg

## COc1ccc(-c2csc(NC(=O)C(=O)O)n2)c(OC)c1
Rattus norvegicus [4]
  ED50: 0.39 mg/kg
Rattus norvegicus [2]
  ED50: > 10 mg/kg

## Cc1cc(-c2csc(NC(=O)C(=O)O)n2)ccc1O.NCCO
Rattus norvegicus [2]
  ED50: ~1 mg/kg

## CCOC(=O)C(=O)Nc1ccc(-c2csc(NC(=O)C(=O)OCC)n2)cc1
Rattus norvegicus [2]
  ED50: > 30 mg/kg

## CCOC(=O)C(=O)Nc1nc(-c2cc(OC)c(O)c(OC)c2)cs1
Rattus norvegicus [2]
  ED50: ~10 mg/kg

## CCOC(=O)C(=O)Nc1nc(-c2cccc(OC)c2)cs1
Rattus norvegicus [2]
  ED50: ~20 mg/kg

## CCOC(=O)C(=O)Nc1nc(-c2ccc(-c3ccccc3)cc2O)cs1
Rattus norvegicus [2]
  ED50: > 10 mg/kg

## NCCO.O=C(O)C(=O)Nc1nc(-c2ccc(Sc3ccccc3)cc2)cs1
Rattus norvegicus [2]
  ED50: > 30 mg/kg

## COC(=O)C(=O)Nc1nc(-c2ccc(OC)c(OC)c2)cs1
Rattus norvegicus [5]
  ED50: 1.2 mg/kg

## CCOC(=O)C(=O)Nc1nc(-c2ccc(C(=O)OCC)cc2)cs1
Rattus norvegicus [2]
  ED50: > 10 mg/kg

## CCOC(=O)c1ccc(-c2csc(NC(=O)C(=O)OC)n2)cc1
Rattus norvegicus [2]
  ED50: > 10 mg/kg

## NCCO.O=C(O)C(=O)Nc1nc(-c2ccc(Oc3ccccc3)cc2)cs1
Rattus norvegicus [2]
  ED50: > 10 mg/kg

## COc1ccccc1-c1csc(NC(=O)C(=O)O)n1
Rattus norvegicus [3]
  ED50: > 1 mg/kg

## CCOC(=O)C(=O)Nc1nc(-c2ccc(NC(C)=O)cc2)cs1
Rattus norvegicus [6]
  ED50: 0.29 mg/kg

## CCOC(=O)C(=O)Nc1nc(-c2ccc3c(c2)Sc2ccccc2S3)cs1
Rattus norvegicus [2]
  ED50: > 10 mg/kg

## CCOC(=O)C(=O)Nc1nc(-c2ccc(NC(=O)C(F)(F)F)cc2)cs1
Rattus norvegicus [2]
  ED50: ~1 mg/kg

## COc1ccc(-c2csc(NC(=O)C(=O)O)n2)cc1OC
Rattus norvegicus [7]
  ED50: 1.48 mg/kg

## O=C(O)C(=O)Nc1nc(-c2ccc(-c3ccccc3)cc2O)cs1
Rattus norvegicus [2]
  ED50: > 30 mg/kg

## CCOC(=O)C(=O)Nc1nc(-c2ccc(OCC)cc2)cs1
Rattus norvegicus [8]
  ED50: 2.1 mg/kg

## CCOC(=O)C(=O)Nc1nc(-c2ccco2)cs1
Rattus norvegicus [9]
  ED50: 2.2 mg/kg

## CCOC(=O)C(=O)Nc1nc(-c2ccc(OC)cc2)cs1 [TIOXAMAST]
Rattus norvegicus [2]
  ED50: ~10 mg/kg

## CC(=O)Nc1ccc(-c2csc(NC(=O)C(N)=O)n2)cc1
Rattus norvegicus [2]
  ED50: > 10 mg/kg

## NCCO.O=C(O)C(=O)Nc1nc(-c2cccc(O)c2)cs1
Rattus norvegicus [3]
  ED50: ~0.1 mg/kg
Rattus norvegicus [2]
  ED50: 3 mg/kg

## NC(=O)C(=O)Nc1ccc(-c2csc(NC(=O)C(N)=O)n2)cc1
Rattus norvegicus [2]
  ED50: ~1 mg/kg

## Cc1cc(C)c(-c2csc(NC(=O)C(=O)O)n2)c(O)c1.NCCO
Rattus norvegicus [2]
  ED50: > 10 mg/kg

## NCCO.O=C(O)C(=O)Nc1nc(-c2ccncc2)cs1
Rattus norvegicus [2]
  ED50: > 3 mg/kg

## CCOC(=O)C(=O)Nc1nc(-c2ccccc2OC)cs1
Rattus norvegicus [3]
  ED50: ~1 mg/kg
Rattus norvegicus [2]
  ED50: > 30 mg/kg

## CCCC(=O)Nc1ccc(-c2csc(NC(=O)C(=O)OCC)n2)cc1
Rattus norvegicus [3]
  ED50: < 0.3 mg/kg
Rattus norvegicus [2]
  ED50: > 10 mg/kg

## CCCCOC(=O)C(=O)Nc1nc(-c2ccc(C(=O)OCC)cc2)cs1
Rattus norvegicus [2]
  ED50: > 10 mg/kg

## COc1ccc(OC)c(-c2csc(NC(=O)C(=O)O)n2)c1.NCCO
Rattus norvegicus [3]
  ED50: ~0.3 mg/kg
Rattus norvegicus [2]
  ED50: ~7 mg/kg

## CCOC(=O)C(=O)Nc1nc(-c2ccc(O)c(O)c2)cs1
Rattus norvegicus [2]
  ED50: 1.4 mg/kg

## CCOC(=O)C(=O)Nc1nc(-c2ccccn2)cs1
Rattus norvegicus [2]
  ED50: ~10 mg/kg

## O=C([O-])c1cc(=O)c2c(OCC(O)COc3cccc4oc(C(=O)[O-])cc(=O)c34)cccc2o1.[Na+].[Na+] [CROMOLYN SODIUM]
Rattus norvegicus [10]
  ED50: 1.24 mg/kg

## CCOC(=O)C(=O)Nc1nc(-c2cc(OC)ccc2OC)cs1
Rattus norvegicus [2]
  ED50: > 10 mg/kg

## CCOC(=O)C(=O)Nc1nc(-c2ccc(OC)cc2OC)cs1
Rattus norvegicus [2]
  ED50: > 30 mg/kg

## Cc1cc(O)ccc1-c1csc(NC(=O)C(=O)O)n1.NCCO
Rattus norvegicus [3]
  ED50: 1 mg/kg
Rattus norvegicus [2]
  ED50: > 10 mg/kg

## CCOC(=O)C(=O)Nc1nc(-c2cccnc2)cs1
Rattus norvegicus [2]
  ED50: ~10 mg/kg

## CCOC(=O)C(=O)Nc1nc(-c2ccc3c(c2)CCCC3)cs1
Rattus norvegicus [2]
  ED50: > 10 mg/kg

## CCOC(=O)C(=O)Nc1nc(-c2ccccc2C(=O)OC)cs1
Rattus norvegicus [2]
  ED50: > 10 mg/kg
